B1: Osa-1-4 twister ribozyme (parent)
chain: CCGCCUAACACUGCCAAUGCCGGUCCCAAGCCCGGAUAAAAGUGGAGGGGGCGG

Variants of: B1
Experiment: self-cleavage, relative activity (ratio to wild type); higher = more cleavage; co-transcriptional
In short: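 Values are relative activity: the fraction cleaved, normalised to wild type. A doped DNA template for a 54-nucleotide twister ribozyme from Oryza sativa had 97 % wild-type base and 1 % of each other base at the 48 positions downstream of the cleavage site. The RNA was transcribed in vitro for 2 h at 37 °C so that it could cleave itself co-transcriptionally, then sequenced deeply, with cleavage status scored from the presence or absence of upstream sequence in reads.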

Variant	self-cleavage
CCGCCUAACACUGCCAAUGCCGGUCCCCAGCCCUGAUAAAAGUGGAGGGGGCGG [A28C G34U]	0.51
CCGCCUAACACUGCCAAUGCCGGUCCCCAGCCCCGAUAAAAGUGGAGGGGGCGG [A28C G34C]	0.38
CCGCCUAACACUGCCAAUGCCGGUCCCCAGCCCAGAUAAAAGUGGAGGGGGCGG [A28C G34A]	0.69
CCGCCUAACACUGCCAAUGCCGAUCCCCAGCCCGGAUAAAAGUGGAGGGGGCGG [A28C G23A]	0.2
CCGCCUAACACUGCCAAUGCCGUUCCCCAGCCCGGAUAAAAGUGGAGGGGGCGG [A28C G23U]	0.07
CCGCCUAACACUGCCAAUGCCGCUCCCCAGCCCGGAUAAAAGUGGAGGGGGCGG [A28C G23C]	0.05
CCGCCUAACACUGCCAAUGCCGGUCCCCAGCCCGGAUAAAAGUGGUGGGGGCGG [A28C A46U]	0.07
CCGCCUAACACUGCCAAUGCCGGUCCCCAGCCCGGAUAAAAGUGGCGGGGGCGG [A28C A46C]	0.06
CCGCCUAACACUGCCAAUGCCGGUCCCCAGCCCGGAUAAAAGUGGGGGGGGCGG [A28C A46G]	0.07
CCGCCUAACACUGCCAAUGCCGGUCCCCAGACCGGAUAAAAGUGGAGGGGGCGG [A28C C31A]	0.04
CCGCCUAACACUGCCAAUGCCGGUCCCCAGGCCGGAUAAAAGUGGAGGGGGCGG [A28C C31G]	0.09
CCGCCUAACACUGCCAAUGCCGGUCCCCAGUCCGGAUAAAAGUGGAGGGGGCGG [A28C C31U]	0.84
CCGCCUAACACUGCCAAUGUCGGUCCCCAGCCCGGAUAAAAGUGGAGGGGGCGG [A28C C20U]	1.01
CCGCCUAACACUGCCAAUGGCGGUCCCCAGCCCGGAUAAAAGUGGAGGGGGCGG [A28C C20G]	0.31
CCGCCUAACACUGCCAAUGACGGUCCCCAGCCCGGAUAAAAGUGGAGGGGGCGG [A28C C20A]	0.94
CCGCCUAUCACUGCCAAUGCCGGUCCCCAGCCCGGAUAAAAGUGGAGGGGGCGG [A28C A8U]	0.1
CCGCCUAGCACUGCCAAUGCCGGUCCCCAGCCCGGAUAAAAGUGGAGGGGGCGG [A28C A8G]	0.17
CCGCCUACCACUGCCAAUGCCGGUCCCCAGCCCGGAUAAAAGUGGAGGGGGCGG [A28C A8C]	0.09
CCGCCUAACACUGCCAAUGCCGGUCCCCAGCCCGGAUAAACGUGGAGGGGGCGG [A28C A41C]	0.91
CCGCCUAACACUGCCAAUGCCGGUCCCCAGCCCGGAUAAAUGUGGAGGGGGCGG [A28C A41U]	0.98
CCGCCUAACACUGCCAAUGCCGGUCCCCAGCCCGGAUAAAGGUGGAGGGGGCGG [A28C A41G]	0.82
CCGCCUAACACUGCCAAUACCGGUCCCCAGCCCGGAUAAAAGUGGAGGGGGCGG [A28C G19A]	0.79
CCGCCUAACACUGCCAAUCCCGGUCCCCAGCCCGGAUAAAAGUGGAGGGGGCGG [A28C G19C]	0.23
CCGCCUAACACUGCCAAUUCCGGUCCCCAGCCCGGAUAAAAGUGGAGGGGGCGG [A28C G19U]	0.35
CCGCCUAACACUGACAAUGCCGGUCCCCAGCCCGGAUAAAAGUGGAGGGGGCGG [A28C C14A]	0.09

Variant	self-cleavage
CCGCCUAACACUGUCAAUGCCGGUCCCCAGCCCGGAUAAAAGUGGAGGGGGCGG [A28C C14U]	0.46
CCGCCUAACACUGGCAAUGCCGGUCCCCAGCCCGGAUAAAAGUGGAGGGGGCGG [A28C C14G]	0.17
CCGCCUAACACUGCCAAUGCCGGUCCCCAGCCCGGAUAAAAGUGAAGGGGGCGG [A28C G45A]	0.13
CCGCCUAACACUGCCAAUGCCGGUCCCCAGCCCGGAUAAAAGUGCAGGGGGCGG [A28C G45C]	0.03
CCGCCUAACACUGCCAAUGCCGGUCCCCCGCCCGGAUAAAAGUGGAGGGGGCGG [A28C A29C]	0.05
CCGCCUAACACUGCCAAUGCCGGUCCCCGGCCCGGAUAAAAGUGGAGGGGGCGG [A28C A29G]	0.16
CCGCCUAACACUGCCAAUGCCGGUCCCCUGCCCGGAUAAAAGUGGAGGGGGCGG [A28C A29U]	0.09
CCGCCUAACACUGCCAAUGCCGGUCCCCAGCCCGGAUAAAAGUGGAGGGGGUGG [A28C C52U]	1.01
CCGCCUAACACUGCCAAUGCCGGUCCCCAGCCCGGAUAAAAGUGGAGGGGGGGG [A28C C52G]	0.93
CCGCCUAACACUGCCAAUGCCGGUCCCCAGCCCGGAUAAAAGUGGAGGGGGAGG [A28C C52A]	0.68
CCGCCUAACACUGCCAAUGCCGGUCCCCAGCCCGGUUAAAAGUGGAGGGGGCGG [A28C A36U]	1.02
CCGCCUAACACUGCCAAUGCCGGUCCCCAGCCCGGGUAAAAGUGGAGGGGGCGG [A28C A36G]	1
CCGCCUAACACUGCCAAUGCCGGUCCCCAGCCCGGCUAAAAGUGGAGGGGGCGG [A28C A36C]	0.64
CCGCCUAACACUGCCAAUGCCUGUCCCCAGCCCGGAUAAAAGUGGAGGGGGCGG [A28C G22U]	0.4
CCGCCUAACACUGCCAAUGCCCGUCCCCAGCCCGGAUAAAAGUGGAGGGGGCGG [A28C G22C]	0.08
CCGCCUAACACUGCCAAUGCCAGUCCCCAGCCCGGAUAAAAGUGGAGGGGGCGG [A28C G22A]	0.68
CCGCCUAACACUGCCAAUGCCGGUCCCCAGCCCGGAUAUAAGUGGAGGGGGCGG [A28C A39U]	1
CCGCCUAACACUGCCAAUGCCGGUCCCCAGCCCGGAUACAAGUGGAGGGGGCGG [A28C A39C]	0.93
CCGCCUAACACUGCCAAUGCCGGUCCCCAGCCCGGAUAGAAGUGGAGGGGGCGG [A28C A39G]	0.99
CCGCCUAACACUGCCAAUGCCGGUCCCCAGCGCGGAUAAAAGUGGAGGGGGCGG [A28C C32G]	0.1
CCGCCUAACACUGCCAAUGCCGGUCCCCAGCACGGAUAAAAGUGGAGGGGGCGG [A28C C32A]	0.08
CCGCCUAACACUGCCAAUGCCGGUCCCCAGCUCGGAUAAAAGUGGAGGGGGCGG [A28C C32U]	0.11
CCGCCUAACACUGCCAAUGCCGGUCACCAGCCCGGAUAAAAGUGGAGGGGGCGG [A28C C26A]	0.05
CCGCCUAACACUGCCAAUGCCGGUCGCCAGCCCGGAUAAAAGUGGAGGGGGCGG [A28C C26G]	0.09
CCGCCUAACACUGCCAAUGCCGGUCUCCAGCCCGGAUAAAAGUGGAGGGGGCGG [A28C C26U]	0.78

Variant	self-cleavage
CCGCCUAACACUGCCAAUGCCGGUCCACAGCCCGGAUAAAAGUGGAGGGGGCGG [A28C C27A]	0.09
CCGCCUAACACUGCCAAUGCCGGUCCUCAGCCCGGAUAAAAGUGGAGGGGGCGG [A28C C27U]	0.11
CCGCCUAACACUGCCAAUGCCGGUCCGCAGCCCGGAUAAAAGUGGAGGGGGCGG [A28C C27G]	0.05
CCGCCUAACACUGCCAAUGCAGGUCCCCAGCCCGGAUAAAAGUGGAGGGGGCGG [A28C C21A]	0.53
CCGCCUAACACUGCCAAUGCUGGUCCCCAGCCCGGAUAAAAGUGGAGGGGGCGG [A28C C21U]	1
CCGCCUAACACUGCCAAUGCGGGUCCCCAGCCCGGAUAAAAGUGGAGGGGGCGG [A28C C21G]	0.09
CCGCCUAACACUGCCAAUGCCGGUCCCCAGCCCGGAUAAAAAUGGAGGGGGCGG [A28C G42A]	0.43
CCGCCUAACACUGCCAAUGCCGGUCCCCAGCCCGGAUAAAACUGGAGGGGGCGG [A28C G42C]	0.12
CCGCCUAACACUGCCAAUGCCGGUCCCCAGCCCGGAUAAAAUUGGAGGGGGCGG [A28C G42U]	0.08
CCGCCUAACACUGCCAAUGCCGGUCCCCAGCCUGGAUAAAAGUGGAGGGGGCGG [A28C C33U]	0.86
CCGCCUAACACUGCCAAUGCCGGUCCCCAGCCAGGAUAAAAGUGGAGGGGGCGG [A28C C33A]	0.12
CCGCCUAACACUGCCAAUGCCGGUCCCCAGCCGGGAUAAAAGUGGAGGGGGCGG [A28C C33G]	0.07
CCGCCUAACACUGCCAAUGCCGGUCCCCAUCCCGGAUAAAAGUGGAGGGGGCGG [A28C G30U]	0.04
CCGCCUAACACUGCCAAUGCCGGUCCCCAACCCGGAUAAAAGUGGAGGGGGCGG [A28C G30A]	0.04
CCGCCUAACACUGCCAAUGCCGGUCCCCACCCCGGAUAAAAGUGGAGGGGGCGG [A28C G30C]	0.05
CCGCCUAACACUACCAAUGCCGGUCCCCAGCCCGGAUAAAAGUGGAGGGGGCGG [A28C G13A]	0.11
CCGCCUAACACUCCCAAUGCCGGUCCCCAGCCCGGAUAAAAGUGGAGGGGGCGG [A28C G13C]	0.02
CCGCCUAACACUUCCAAUGCCGGUCCCCAGCCCGGAUAAAAGUGGAGGGGGCGG [A28C G13U]	0.03
CCGCCUAACACUGCCAAUGCCGGUCCCCAGCCCGGAUAAGAGUGGAGGGGGCGG [A28C A40G]	0.68
CCGCCUAACACUGCCAAUGCCGGUCCCCAGCCCGGAUAACAGUGGAGGGGGCGG [A28C A40C]	0.08
CCGCCUAACACUGCCAAUGCCGGUCCCCAGCCCGGAUAAUAGUGGAGGGGGCGG [A28C A40U]	0.55
CCGCCUAACACUGCCAAUGCCGGUCCCCAGCCCGCAUAAAAGUGGAGGGGGCGG [A28C G35C]	0.4
CCGCCUAACACUGCCAAUGCCGGUCCCCAGCCCGUAUAAAAGUGGAGGGGGCGG [A28C G35U]	0.85
CCGCCUAACACUGCCAAUGCCGGUCCCCAGCCCGAAUAAAAGUGGAGGGGGCGG [A28C G35A]	0.81
CCGCCUAACACUGCUAAUGCCGGUCCCCAGCCCGGAUAAAAGUGGAGGGGGCGG [A28C C15U]	0.33

Variant	self-cleavage
CCGCCUAACACUGCGAAUGCCGGUCCCCAGCCCGGAUAAAAGUGGAGGGGGCGG [A28C C15G]	0.32
CCGCCUAACACUGCAAAUGCCGGUCCCCAGCCCGGAUAAAAGUGGAGGGGGCGG [A28C C15A]	0.35
CCGCCUAACACUGCCAAUGCCGGUCCCCAGCCCGGAUAAAAGUCGAGGGGGCGG [A28C G44C]	0.95
CCGCCUAACACUGCCAAUGCCGGUCCCCAGCCCGGAUAAAAGUUGAGGGGGCGG [A28C G44U]	0.75
CCGCCUAACACUGCCAAUGCCGGUCCCCAGCCCGGAUAAAAGUAGAGGGGGCGG [A28C G44A]	0.95
CCGCCUAACACUGCCAAUGCCGGUCCCCAGCCCGGAUUAAAGUGGAGGGGGCGG [A28C A38U]	0.97
CCGCCUAACACUGCCAAUGCCGGUCCCCAGCCCGGAUGAAAGUGGAGGGGGCGG [A28C A38G]	1.01
CCGCCUAACACUGCCAAUGCCGGUCCCCAGCCCGGAUCAAAGUGGAGGGGGCGG [A28C A38C]	0.98
CCGCCUAAUACUGCCAAUGCCGGUCCCCAGCCCGGAUAAAAGUGGAGGGGGCGG [A28C C9U]	0.8
CCGCCUAAGACUGCCAAUGCCGGUCCCCAGCCCGGAUAAAAGUGGAGGGGGCGG [A28C C9G]	0.67
CCGCCUAAAACUGCCAAUGCCGGUCCCCAGCCCGGAUAAAAGUGGAGGGGGCGG [A28C C9A]	0.42
CCGCCUAACAUUGCCAAUGCCGGUCCCCAGCCCGGAUAAAAGUGGAGGGGGCGG [A28C C11U]	0.91
CCGCCUAACAAUGCCAAUGCCGGUCCCCAGCCCGGAUAAAAGUGGAGGGGGCGG [A28C C11A]	0.71
CCGCCUAACAGUGCCAAUGCCGGUCCCCAGCCCGGAUAAAAGUGGAGGGGGCGG [A28C C11G]	0.21
CCGCCUAACACUGCCAAUGCCGGUGCCCAGCCCGGAUAAAAGUGGAGGGGGCGG [A28C C25G]	0.09
CCGCCUAACACUGCCAAUGCCGGUACCCAGCCCGGAUAAAAGUGGAGGGGGCGG [A28C C25A]	0.09
CCGCCUAACACUGCCAAUGCCGGUUCCCAGCCCGGAUAAAAGUGGAGGGGGCGG [A28C C25U]	0.91
CCGCCUAACACUGCCAAUGCCGGUCCCCAGCCCGGAUAAAAGUGGAGGGGGCGG [A28C]	1
CCGCCUAACACUGCCAAUGCCGGUCCUAAGCCCGGAUAAAAGGGGAGGGGGCGG [C27U U43G]	0.08
CCGCCUUACACUGCCAAUGCCGGUCCCCAGCCCGGAUAAAAGUGGAGGGGGCGG [A28C A7U]	0.07
CCGCCUGACACUGCCAAUGCCGGUCCCCAGCCCGGAUAAAAGUGGAGGGGGCGG [A28C A7G]	0.2
CCGCCUCACACUGCCAAUGCCGGUCCCCAGCCCGGAUAAAAGUGGAGGGGGCGG [A28C A7C]	0.06
